Key:
[1] = target: T1, 3-hydroxy-3-methylglutaryl-coenzyme A reductase (Rattus norvegicus, UniProt P51639); assay: Inhibition of HMG-CoA reductase in Sprague-Dawley rat liver microsomes; design: species or system Microsome
T1 sequence (P51639 whole entry): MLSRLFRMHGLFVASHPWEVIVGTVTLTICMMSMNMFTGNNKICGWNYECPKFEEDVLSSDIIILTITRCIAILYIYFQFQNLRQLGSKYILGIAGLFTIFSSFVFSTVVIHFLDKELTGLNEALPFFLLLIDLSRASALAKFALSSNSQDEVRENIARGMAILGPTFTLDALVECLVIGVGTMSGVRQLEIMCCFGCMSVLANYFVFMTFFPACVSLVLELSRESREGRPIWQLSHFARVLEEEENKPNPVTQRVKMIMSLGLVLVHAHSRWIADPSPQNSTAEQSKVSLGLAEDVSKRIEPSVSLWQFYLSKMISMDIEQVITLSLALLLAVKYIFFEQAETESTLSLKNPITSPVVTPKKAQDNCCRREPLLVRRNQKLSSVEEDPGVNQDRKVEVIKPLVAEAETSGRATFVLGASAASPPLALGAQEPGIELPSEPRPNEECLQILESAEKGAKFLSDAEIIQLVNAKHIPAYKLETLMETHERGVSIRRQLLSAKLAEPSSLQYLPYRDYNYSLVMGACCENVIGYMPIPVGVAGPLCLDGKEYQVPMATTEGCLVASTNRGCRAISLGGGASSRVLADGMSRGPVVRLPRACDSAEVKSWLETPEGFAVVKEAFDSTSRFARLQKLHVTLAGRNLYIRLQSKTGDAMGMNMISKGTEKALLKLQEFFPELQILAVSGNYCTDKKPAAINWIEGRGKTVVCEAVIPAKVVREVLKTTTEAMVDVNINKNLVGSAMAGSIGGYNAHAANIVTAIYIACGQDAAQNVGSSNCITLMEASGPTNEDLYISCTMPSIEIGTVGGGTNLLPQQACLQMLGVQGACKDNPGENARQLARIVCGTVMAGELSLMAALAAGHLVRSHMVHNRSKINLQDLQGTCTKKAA
In short: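 Rat liver microsomes (35 µg/mL) in 100 mM NaH2PO4, 10 mM imidazole, 10 mM EDTA, preincubated with compound in DMSO 0.5 h on ice; 14C-HMG-CoA (0.024 µCi) with 15 mM NADPH and 25 mM DTT added, 0.75 h at 37 °C. Stopped with HCl, lactonized to mevalonolactone, anion-exchange resin separation, scintillation counting; IC50 by curve fit.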

Hepatocyte [2] = assay: Inhibition of cholesterol synthesis in rat hepatocytes; format: functional, cell-based
In short: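 Frozen rat hepatocytes on collagen-coated wells, 10^5 cells/well, grown 24 h in DMEM/10% FBS/10 mM HEPES. Compound preincubation 4 h, then 1 µCi/mL 14C acetic acid for 4 h more.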

L6 = assay: Inhibition of cholesterol synthesis in rat L6 cells; format: functional, cell-based
Hepatocyte [3] = assay: Ratio of IC50 for cholesterol synthesis in rat myocytes to rat hepatocytes; format: functional
Syrian golden hamster [4] = assay: Inhibition of cholesterol synthesis in Goldern Syrian hamster blood at 10 mg/kg, po after 2 to 4 hrs relative to control; format: functional; conditions: Mesocricetus auratus, read-out: Inhibition
In short: (§1)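 Hamsters on chow with 2.5% cholestyramine from 3 days prior; oral gavage of vehicle or compound (10 mpk), n = 8/group. At 2 h (2–4 h arm) or 4 h (4–6 h arm) postdose, i.p. 80 µCi 14C sodium acetate in 0.9% NaCl; euthanized 2 h later, cardiac blood, plasma saponified and extracted, 14C cholesterol counted; % change vs untreated controls.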

Cavia porcellus [5] = assay: Reduction of LDL level in chow fed Hartley guinea pig serum at 20 mg/kg/day, po for 7 days relative to rosuvastatin; format: functional, Hartely; design: scale not given: the % may be the effect or the level left
In short: (§2)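 Male Hartley guinea pigs (300–500 g) on chow diet 5025, acclimated ≥1 week; vehicle or compound suspension by daily oral gavage at 10 or 20 mpk (n = 8/group) for 7 days; sacrificed 2 h after final dose; LDL cholesterol as mean % change from vehicle group.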

Syrian golden hamster [6] = assay: Inhibition of cholesterol synthesis in Golden Syrian hamster blood at 10 mg/kg, po after 4 to 6 hrs relative to control; format: functional; conditions: Mesocricetus auratus, read-out: Inhibition; in short: as §1
Cavia porcellus [7] = assay: Reduction of LDL level in chow fed Hartley guinea pig serum at 10 mg/kg/day, po for 7 days relative to rosuvastatin; format: functional, Hartely; design: scale not given: the % may be the effect or the level left; conditions: in the assay text read “20 mg/kg/day” for “10 mg/kg/day”; in short: as §2
Cavia porcellus [8] = assay: Reduction of LDL level in po dosed Hartley guinea pig plasma after 7 days; format: functional; conditions: Hartely, 168 h
[9] = Lipophilicity, log P of the compound; format: physicochemical; conditions: octanol/water

Row | Structure (SMILES) | IC50 [1] [nM] | IC50 (Hepatocyte [2]) [nM] | IC50 (L6) [nM] | Ratio IC50 (Hepatocyte [3]) | % change in cholesterol synthesis vs control at 10 mg/kg (Syrian golden hamster [4]) [%] | Activity (Cavia porcellus [5]) [%] | Percent change in cholesterol synthesis vs control at 10 mg/kg (Syrian golden hamster [6]) [%] | Activity (Cavia porcellus [7]) [%] | ED50 (Cavia porcellus [8]) [mg/kg] | LogP [9]
1 | Cc1cccc(CN(C)C(=O)c2nn(-c3ccc(F)cc3)c(CC[C@@H](O)C[C@@H](O)CC(=O)[O-])c2C(C)C)c1.[Na+] | 6.1 | 0.6 | 4800 | 8000 | -72 | -15 | – | – | – | –
2 | CC(C)c1c(C(=O)N(C)Cc2ccc(F)cc2F)nn(-c2ccc(F)cc2)c1CC[C@@H](O)C[C@@H](O)CC(=O)[O-].[Na+] | 7 | 2.1 | 4400 | 2100 | -82 | -32 | -17 | – | – | –
3 | CC(C)c1c(C(=O)N(C)Cc2cccc(F)c2F)nn(-c2ccc(F)cc2)c1CC[C@@H](O)C[C@@H](O)CC(=O)[O-].[Na+] | 9 | 0.6 | 5700 | 9500 | -81 | -45 | -22 | – | – | –
4 | CC(C)c1c(C(=O)N(C)[C@@H](C)c2ccccc2)nn(-c2ccc(F)cc2)c1CC[C@@H](O)C[C@@H](O)CC(=O)O | – | 3.5 | 41000 | – | – | – | – | – | – | –
5 | CC(C)c1c(C(=O)N2CCCC2c2ccccc2)nn(-c2ccc(F)cc2)c1CC[C@@H](O)C[C@@H](O)CC(=O)O (stereo partly specified) | 7.3 | 4 | 130 | – | – | – | – | – | – | –
6 | CC(C)c1c(C(=O)N2CCCC(c3ccccc3)C2)nn(-c2ccc(F)cc2)c1CC[C@@H](O)C[C@@H](O)CC(=O)O (stereo partly specified) | 1.5 | 0.4 | 680 | – | -80 | – | -15 | – | – | –
7 | CC(C)c1c(C(=O)N2CCC[C@H](c3ccccc3)C2)nn(-c2ccc(F)cc2)c1CC[C@@H](O)C[C@@H](O)CC(=O)O | 2 | 0.3 | – | – | -78 | – | – | – | – | –
8 | COc1ccc(CNC(=O)c2nn(-c3ccc(F)cc3)c(CC[C@@H](O)C[C@@H](O)CC(=O)O)c2C(C)C)cc1 | 2.8 | 0.4 | 460 | – | – | – | – | – | – | –
9 | COCc1cccc(CNC(=O)c2nn(-c3ccc(F)cc3)c(CC[C@@H](O)C[C@@H](O)CC(=O)[O-])c2C(C)C)c1.[Na+] | 7 | 0.7 | 1800 | 2600 | -71 | -42 | -19 | – | – | –
10 | CC(C)c1c(C(=O)NCc2cccc(C#N)c2)nn(-c2ccc(F)cc2)c1CC[C@@H](O)C[C@@H](O)CC(=O)O | 2.2 | 1.4 | 2400 | – | – | – | – | – | – | –
11 | CC(C)c1c(CC[C@@H](O)C[C@@H](O)CC(=O)O)nn(-c2ccc(F)cc2)c1C(=O)NCc1ccccc1 | 520 | – | – | – | – | – | – | – | – | –
12 | Cc1ccc(CN(C)C(=O)c2nn(-c3ccc(F)cc3)c(CC[C@@H](O)C[C@@H](O)CC(=O)O)c2C(C)C)cc1 | 9.9 | 1.8 | 4000 | – | – | – | – | – | – | –
13 | CC(C)c1c(C(=O)N(C)Cc2ccccc2F)nn(-c2ccc(F)cc2)c1CC[C@@H](O)C[C@@H](O)CC(=O)O | 4.8 | 0.5 | 17000 | – | -69 | – | -30 | – | – | –
14 | CCN(Cc1ccccc1)C(=O)c1nn(-c2ccc(F)cc2)c(CC[C@@H](O)C[C@@H](O)CC(=O)O)c1C(C)C | 3.8 | 5.5 | 4400 | – | – | – | – | – | – | –
15 | CC(C)c1c(C(=O)N(C)Cc2cccc(F)c2)nn(-c2ccc(F)cc2)c1CC[C@@H](O)C[C@@H](O)CC(=O)O | 3.9 | 0.2 | 6000 | – | -65 | – | – | – | – | –
16 | CC(C)c1c(C(=O)N(Cc2ccccc2)C(C)C)nn(-c2ccc(F)cc2)c1CC[C@@H](O)C[C@@H](O)CC(=O)O | 9.8 | 10 | 9800 | – | – | – | – | – | – | –
17 | CC(C)c1c(C(=O)N(C)Cc2ccc(F)cc2)nn(-c2ccc(F)cc2)c1CC[C@@H](O)C[C@@H](O)CC(=O)O | 6.6 | 0.5 | 6000 | – | -71 | – | – | – | – | –
18 | CC(C)c1c(C(=O)NCc2ccc(C(=O)N(C)C)cc2)nn(-c2ccc(F)cc2)c1CC[C@@H](O)C[C@@H](O)CC(=O)O | 25 | 23 | 21000 | – | – | – | – | – | – | –
19 | CC(C)c1c(C(=O)N2CCCCC2c2ccccc2)nn(-c2ccc(F)cc2)c1CC[C@@H](O)C[C@@H](O)CC(=O)O (stereo partly specified) | 6.1 | 1.1 | 330 | – | – | – | – | – | – | –
20 | COc1ccc(CN(C)C(=O)c2nn(-c3ccc(F)cc3)c(CC[C@@H](O)C[C@@H](O)CC(=O)O)c2C(C)C)cc1 | 12 | 0.3 | 5800 | – | -57 | – | – | – | – | –
21 | CC(C)c1c(C(=O)N(C)[C@H](C)c2ccccc2)nn(-c2ccc(F)cc2)c1CC[C@@H](O)C[C@@H](O)CC(=O)[O-].[Na+] | – | 0.3 | 1900 | – | -62 | – | -10 | -11 | – | –
22 | CC(C)c1c(C(=O)NCc2ccc(F)cc2)nn(-c2ccc(F)cc2)c1CC[C@@H](O)C[C@@H](O)CC(=O)O | 3.8 | 0.7 | 490 | – | – | – | – | – | – | –
23 | Cc1ccc(CNC(=O)c2nn(-c3ccc(F)cc3)c(CC[C@@H](O)C[C@@H](O)CC(=O)[O-])c2C(C)C)cc1.[Na+] | 1.9 | 0.9 | 730 | 810 | -74 | -41 | -15 | – | 3.6 | –
24 | CC(C)c1c(C(=O)N(C)Cc2ccccc2)nn(-c2ccc(F)cc2)c1CC[C@@H](O)C[C@@H](O)CC(=O)[O-].[Na+] | 5.9 | 0.2 | 3100 | 16000 | -61 | -20 | -16 | – | – | –
25 | CC(C)c1c(C(=O)NCc2ccccc2)nn(-c2ccc(F)cc2)c1CC[C@@H](O)C[C@@H](O)CC(=O)O | 4.7 | 0.3 | 100 | – | – | – | – | – | – | –
26 | COCc1c(C(C)C)nc(C(C)C)c(/C=C/[C@@H](O)C[C@@H](O)CC(=O)O)c1-c1ccc(F)cc1 [CERIVASTATIN] | – | 1.7 | 3 | – | – | – | – | – | – | –
27 | CC[C@H](C)C(=O)O[C@H]1C[C@H](O)C=C2C=C[C@H](C)[C@H](CC[C@@H](O)C[C@@H](O)CC(=O)O)[C@H]21 [PRAVASTATIN] | 13 | 17 | 7600 | 450 | – | – | – | – | 100 | -0.67
28 | CC(C)c1nc(N(C)S(C)(=O)=O)nc(-c2ccc(F)cc2)c1/C=C/[C@@H](O)C[C@@H](O)CC(=O)O [ROSUVASTATIN] | 3.1 | 0.3 | 250 | 830 | -76 | -42 | -46 | – | 9.3 | –

— ChEMBL document CHEMBL1140700, “Substituted pyrazoles as hepatoselective HMG-CoA reductase inhibitors: discovery of (3R,5R)-7-[2-(4-fluoro-phenyl)-4-isopropyl-5-(4-methyl-benzylcarbamoyl)-2H-pyrazol-3-yl]-3,5-dihydroxyheptanoic acid (PF-3052334) as a candidate for the treatment of hypercholesterolemia” (J Med Chem, 2008)
